Sampled rows, rich in hits. Any-hit rate of the full collection: about 2.6%.
Rin1-Abl PPI inh – inhibitors of human Rin1-Abl protein interaction; inhibition, % at 7.35 µM; AID 588664; TR-FRET Rin1/Abl binding, biochemical; P00519+Q13671; 360,000 compounds, 0.4% hits; in the data active = inhibition above about 5%, passing the limit was not always enough
T cell HTS – T cell immune modulators affecting CD8 T cell-vesicle binding; 2C CD8+ T cell-vesicle binding, flow cytometry; hits give low values; response (vesicle binding), % at 7 µM; 330,000 compounds, 0.068% hits;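 active = response, share of CD8 T cells binding vesicles, and their 90th percentile fluorescence all below set limits, cut at about 80% in these data, passing the limit was not always enough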;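 note: values below 100% mean blocked vesicle binding to the CD8+ T cells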
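material = purified 2C TCR transgenic mouse naive CD8+ T cells | controls = Unloaded micro-vesicles (low), QL9 vesicles with 0.7% DMSO (high) | detection = cytometric PE anti-B7-1 and Alexa647 anti-CD8 signals after 1% paraformaldehyde fixation | incubation = binding step 1.5 h, 37 °C, antibody labelling 20 min, ice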
Rce1 inhib – blocks yeast Ras-converting enzyme. 290,000 compounds, 0.27% hits. yeast membranes, quenched prenylated peptide cleavage fluorescence. calls only;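 active = fall in fluorescence gain of 50% or more versus controls, with final raw signal at or below 3038400; inconclusive = same 50% fall but final raw signal above 3038400; inactive = fall in fluorescence gain under 50%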;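 note: plate controls were neutral control wells for no effect and wells lacking membranes for full effect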
SKN-1 inh – C. elegans SKN-1 inhibition; C. elegans VP596 Pgst-4::GFP/RFP ratio, acrylamide-induced, 24 h; inhibition, % at 21.8 µM; 360,000 compounds, 0.49% hits; AID 624304;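 active = interference check ratio from 0.5 to 1.5 plus GFP to RFP signal ratio inhibition reaching or exceeding a fixed threshold, cut at about 30% in these data, passing the limit was not always enough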
GRK2 aptamer HTS – blocks RNA aptamer binding to human GRK2; bead flow cytometry, FAM-aptamer displacement from GRK2; P25098; inhibition of aptamer binding, % at 10 µM; 330,000 compounds, 0.59% hits;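 active = inhibition of aptamer binding above 40%, roughly 3 SD of noise, on plates passing a quality check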;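 note: median bead fluorescence of bound FAM aptamer so fluorescent compounds give negative values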
Target sequence (P25098 whole entry, looked up): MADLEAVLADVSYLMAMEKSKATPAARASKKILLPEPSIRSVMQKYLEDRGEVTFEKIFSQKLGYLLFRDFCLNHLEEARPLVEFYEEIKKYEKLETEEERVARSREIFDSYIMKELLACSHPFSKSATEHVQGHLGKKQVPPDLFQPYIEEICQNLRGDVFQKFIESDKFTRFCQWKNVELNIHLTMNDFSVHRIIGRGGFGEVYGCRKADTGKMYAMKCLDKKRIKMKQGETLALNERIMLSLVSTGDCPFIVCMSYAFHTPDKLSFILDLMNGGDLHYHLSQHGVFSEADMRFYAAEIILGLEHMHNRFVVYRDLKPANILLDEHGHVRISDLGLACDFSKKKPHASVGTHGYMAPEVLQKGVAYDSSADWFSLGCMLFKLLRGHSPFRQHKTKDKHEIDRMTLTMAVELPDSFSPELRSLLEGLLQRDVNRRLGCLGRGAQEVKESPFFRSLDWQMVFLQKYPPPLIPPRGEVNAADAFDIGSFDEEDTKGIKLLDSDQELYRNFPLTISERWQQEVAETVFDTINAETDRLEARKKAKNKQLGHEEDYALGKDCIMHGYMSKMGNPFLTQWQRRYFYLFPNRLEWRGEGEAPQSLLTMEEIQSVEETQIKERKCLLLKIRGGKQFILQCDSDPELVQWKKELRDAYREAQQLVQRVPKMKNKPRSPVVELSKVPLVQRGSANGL
Myeloid diff 2 – promotes myeloid progenitor differentiation | AID 624256 | ER-HoxA9 myeloid progenitors, lysozyme-GFP differentiation, flow cytometry | calls only at 10 µM | 360,000 compounds, 1% hits;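 active = normalized GFP-positive differentiation at or above the plate's own cutoff, the solvent-only control mean plus 3 SD; inconclusive = no clear call, values can overlap the other calls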;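 note: cells exposed to compound for four days before flow analysis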
GRK2 CP1 – confirmation of human GRK2 inhibitors displacing RNA aptamer; shares compounds with GRK2 aptamer HTS; bead-bound GRK2, FAM-aptamer displacement, flow cytometry; aptamer displacement, % at 10 µM; 2,000 compounds, 4% hits; AID 504451;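 active = aptamer displacement above 40%, near three times the noise of non-fluorescent compounds, on plates passing quality checks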;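 note: negative values mostly reflect intrinsic compound fluorescence rather than true enhancement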
FAM quench CP1 – aptamer fluorescence quenching in GRK2 counter-screen; 2,000 tested, under 10 active; fluorescence response (% of DMSO), % at 10 µM; Carboxyfluorescein RNA aptamer on beads, flow cytometry quenching; hits give low values; shares compounds with GRK2 aptamer HTS; AID 504580;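 active = compounds that quench the bead-bound fluorescent RNA probe, cutting fluorescence to under half of the solvent control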;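 note: counterscreen run without GRK2 so only probe quenching by compound is measured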
GRK2 confirm 2 – human GRK2 inhibition confirmation, cherry pick 2. shares compounds with GRK2 aptamer HTS. bead-bound GRK2, FAM-aptamer displacement, flow cytometry. inhibition of aptamer binding, % at 10 µM. 360 tested, under 10 active. AID 504782;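 active = inhibition of aptamer binding above 40%, about triple the noise seen with nonglowing compounds, on plates passing quality control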;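 note: negative values mostly come from compounds that fluoresce themselves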
FAM quench SP – counter-screen for GRK2 binding hits: quenchers of fluorescent RNA aptamer. carboxyfluorescein RNA aptamer beads, flow cytometry quenching; hits give low values. shares compounds with GRK2 aptamer HTS. 360 tested, under 10 active. fluorescence response vs DMSO, % at 10 µM;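 active = response vs DMSO under 50%, meaning signal dropped by over half, treated as fluorescence quencher; inconclusive = no clear call, values can overlap the other calls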;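 note: labelled aptamer on streptavidin beads without GRK2 as a quench counter-screen; 100% = bead fluorescence of DMSO wells and lower means quenching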
* hit, by the source's call; i = inactive; ? = inconclusive; . = no result shown.

SMILES	Rin1-Abl PPI inh	T cell HTS	Rce1 inhib	SKN-1 inh	GRK2 aptamer HTS	Myeloid diff 2	GRK2 CP1	FAM quench CP1	others
CC(C)(C(=O)c1ccccc1)/[N+]([O-])=C/c1ccc(Br)cc1	-1	392	i	11	60*	i	-3	102
CCOC(=O)c1csc(NC(=O)CSc2nnnn2-c2ccc(OC)cc2)n1	5	246	i	2	0	i	.	.
O=C(NCc1ccccc1)C(c1ccncc1)N(C(=O)c1csnn1)c1ccccc1F (centres undefined)	6	i	i	-11	95*	i	0	99
O=C(O)c1ccc(-n2c(-c3cc(-c4ccco4)[nH]n3)n[nH]c2=S)cc1	1	263	i	8	80*	i	4	99
N#C/C(=C\c1ccccc1)C(=O)NC1CC1	2	165	i	2	3	i	.	.
Cc1csc(CNc2ncnc3ccc(-c4ccoc4)cc23)c1	0	206	.	2	49*	i	-2	100
Cc1ccc(C)c(S(=O)(=O)N2CCCCC2CCNC(=O)C(=O)NCc2cccnc2)c1 (centres undefined)	-1	296	i	9	0	i	.	.
Cc1ccccc1OCC(O)Cn1c2ccccc2c2ccccc21 (centres undefined)	2	506	i	-1	1	i	.	.
O=C(Cn1cnc2scc(-c3cccc([N+](=O)[O-])c3)c2c1=O)NCc1ccco1	-1	257	i	-5	88*	i	7	94
CCCCNC(=O)CNC(=O)c1nn(-c2ccc(OC)cc2)c(=O)c2ccccc12	1	284	i	11	26	i	2	94
COc1cc2c(cc1OC)C(C)N(S(=O)(=O)c1ccc(C)cc1)CC2 (centres undefined)	-1	636	i	-2	49*	.	-10	94
Cc1ccc(S(=O)(=O)N(C)CC(=O)O/N=C(\N)c2ccccn2)cc1	-1	266	i	-4	100*	i	1	102
COc1ccc(Oc2nccc(OC)c2C#N)cc1	0	584	i	1	3	i	.	.
Cn1cnnc1SCC(=O)Nc1ccc(Oc2ccccc2)cc1	0	266	i	4	0	i	.	.
COc1ccc(C2Nc3cccc4cccc(c34)N2)cc1Br	1	i	i	21	68*	i	-7	100
CC(=O)Nc1ccc(S(=O)(=O)N(CC(=O)NC2CC2)Cc2ccccc2)cc1	2	706	.	-8	0	i	.	.
O=C(COC(=O)/C=C/c1ccc(F)cc1)Nc1cc(C(F)(F)F)ccc1N1CCOCC1	2	173	i	1	2	i	.	.
CN(C)C(=O)CN(c1ccc2c(c1)OCO2)S(C)(=O)=O	2	738	i	-2	47*	i	4	103
CN1OC[C@@H]2CN(Cc3cc(Cl)cc(Cl)c3)[C@H](c3cccc(Br)c3)C[C@@H]21	0	.	.	0	.	i	.	.
COc1ccccc1N1CCN(C2CCCN(C(=O)CCC(C)=O)C2)CC1 (centres undefined)	0	255	i	6	1	i	.	.
O=C(NCc1nnnn1-c1ccc(F)cc1)c1ccc(S(=O)(=O)N2CCOCC2)cc1	-5	.	.	-15	.	i	.	.
CCOc1ccccc1N1C(=O)CN(Cc2ccc(OC)c(OC)c2)C1=S	4	501	i	1	2	i	.	.
CN(C)S(=O)(=O)n1cnc(C(CCO)c2ncn(S(=O)(=O)N(C)C)c2CCCO)c1 (centres undefined)	0	629	.	29	40	i	3	22*
CC(=O)c1c(C)[nH]c(C(=O)CN2C(=O)NC(C)(c3ccc(C)cc3)C2=O)c1C (centres undefined)	-3	196	i	11	54*	i	-2	103
COc1cccc(NC(=O)CSc2nnc(-c3cc(C)n(-c4ccccc4)c3C)o2)c1	-5	332	i	-1	98*	i	2	103
SMILES	Rin1-Abl PPI inh	T cell HTS	Rce1 inhib	SKN-1 inh	GRK2 aptamer HTS	Myeloid diff 2	GRK2 CP1	FAM quench CP1	others
CCC(=O)Nc1ccccc1C(=O)C(=O)Nc1ccccc1	2	436	i	4	40	i	-2	97
Cc1nn(C)c(C)c1S(=O)(=O)N1CCCC(C(=O)N2CCN(c3ccccc3)CC2)C1 (centres undefined)	2	138	i	-8	82*	i	-1	99
COc1ccccc1Oc1c(C)oc2c(CN3CCOCC3)c(O)ccc2c1=O	-2	333	?	-3	58*	i	3	99
Cc1cc(C(F)(F)F)nc(SCC(=O)NC2CC3CCC2C3)n1 (centres undefined)	-1	326	i	5	53*	i	-2	98
Cc1c(NC(=O)C(C)OC(=O)c2cccc(S(=O)(=O)N3CCOCC3)c2)c(=O)n(-c2ccccc2)n1C (centres undefined)	.	229	i	.	76*	.	2	99
O=S(=O)(Nc1ccon1)c1ccc(Br)s1	-6	500	i	11	0	i	.	.
O=C1COc2ccc(S(=O)(=O)N3CCCCCC3)cc2N1	1	302	i	1	3	i	.	.
Fc1ccc(Nc2nc(NCc3ccco3)c3ccccc3n2)cc1	5	677	i	18	0	i	.	.
O=C(NCc1ccc(OC(F)(F)F)cc1)c1cccc2c1C(=O)c1ccc(N3CCCCC3)cc1S2(=O)=O	3	125	.	50	0	i	.	.
O=C1CC(=O)NC(SCC(=O)Nc2ccccc2[N+](=O)[O-])=N1	1	352	i	14	43*	i	.	107
